Holding throughout (type): functional, organism-based
The test system of test [1] is Rattus norvegicus. The test is described as follows: Analgesic activity in Wistar rats assessed as increase in latency of response to pain at 1 mg/kg, ip treated 20 mins after 1 mg/kg, ip NO donor, L-arginine challenge measured after 15 to 45 mins by hot plate test. An outline of the steps: (§1)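 Male Wistar rats (180–200 g), 12 h light/dark cycle, food and water ad libitum, tested 09.00–12.00, five rats per group. Peptide given i.p. in sterile 0.9% saline. Pretreatment agents (naloxone or L-Arg at 1 mg/kg, L-NAME at 10 mg/kg, i.p.) were given 20 min before the peptide. Readings began 15 min after peptide injection. Hot plate at 55 ± 0.5 °C; latency measured to first paw licking or jump; 30 s cut-off. Mean ± S.E.M., ANOVA, P < 0.05.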
A general note: In hot-plate and tail-flick tests a longer latency is read as antinociception.

Test [2] deals with Rattus norvegicus. In words: Analgesic activity in Wistar rats assessed as increase in latency of response to pain at 1 mg/kg, ip treated 20 mins after 1 mg/kg, ip […] opiate receptor antagonist, naloxone challenge measured after 15 to 30 mins by hot plate test. An outline of the steps: as §1
In test [3] the test system is Rattus norvegicus. The test is described as follows: Analgesic activity in Wistar rats assessed as increase in mechanical nociceptive threshold at 1 mg/kg, ip treated 20 mins after 1 mg/kg, ip NO donor, L-arginine challenge measured after 15 to 45 mins by paw pressure test. An outline of the steps:
(§2)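 Male Wistar rats (180–200 g), five per group, tested 09.00–12.00. Peptide given i.p. in sterile 0.9% saline. Pretreatment agents (naloxone or L-Arg at 1 mg/kg, L-NAME at 10 mg/kg, i.p.) were given 20 min before the peptide. Readings began 15 min after peptide injection. Randall-Selitto analgesimeter applied pressure to the hind paw; threshold was the pressure (g) eliciting squeak or struggle; 500 g cut-off. Mean ± S.E.M., ANOVA.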

The subject of test [4] is Rattus norvegicus. The test is described as follows: Analgesic activity in Wistar rats assessed as increase in latency of response to pain at 1 mg/kg, ip measured after 15 mins by hot plate test. On the set-up: dose 1 mg/kg. An outline of the steps: as §1
The subject of test [5] is Rattus norvegicus. The test is described as follows: Analgesic activity in Wistar rats assessed as increase in mechanical nociceptive threshold at 1 mg/kg, ip treated 20 mins after 1 mg/kg, ip […] opiate receptor antagonist, naloxone challenge measured after 15 to 30 mins by paw pressure test. A digest of the protocol: as §2
The subject of test [6] is Rattus norvegicus. In words: Analgesic activity in Wistar rats assessed as increase in latency of response to pain at 1 mg/kg, ip treated 20 mins after 10 mg/kg, ip NOS inhibitor, L-NAME challenge measured after 15 to 45 mins by hot plate test. A digest of the protocol:
as §1

For test [7], the system named is Rattus norvegicus. The test is described as follows: Analgesic activity in Wistar rats assessed as increase in mechanical nociceptive threshold at 1 mg/kg, ip measured after 15 mins by paw pressure test. Further details: dose 1 mg/kg. A digest of the protocol: as §2
The test system of test [8] is Rattus norvegicus. In words: Analgesic activity in Wistar rats assessed as increase in mechanical nociceptive threshold at 1 mg/kg, ip treated 20 mins after 10 mg/kg, ip NOS inhibitor, L-NAME challenge measured after 15 to 45 mins by paw pressure test. An outline of the steps:
as §2

Test [9] has as its system Rattus norvegicus. In words: Analgesic activity in Wistar rats assessed as increase in latency of response to pain at 1 mg/kg, ip measured after 15 to 45 mins by hot plate test. On the set-up: dose 1 mg/kg. An outline of the steps: as §1
Test [10] has as its system Rattus norvegicus. The test is described as follows: Analgesic activity in Wistar rats assessed as increase in mechanical nociceptive threshold at 1 mg/kg, ip measured after 15 to 30 mins by paw pressure test. Further details: dose 1 mg/kg. An outline of the steps:
as §2

The source made the active and inactive calls. Residues, ends and D or L forms follow the SMILES beside them.

For `CC(C)C[C@H](NC(=O)[C@@H]1CCCN1)C(=O)NCC(N)=O` (H-Pro-Leu-Gly-NH2), the result in [1], in test [2], in test [3], in test [5], in test [6] and in test [7] was inactive. Moreover, the outcome in test [8] was inactive. The outcome in test [4] was Active.

Consider `CC(C)C[C@H](NC(=O)[C@]1(C(F)(F)F)CCCN1)C(=O)NCC(N)=O`, for which the outcome in test [1], in test [9], in test [2], in [3], in test [5] and in test [6] was inactive. In addition, in test [8], the outcome was inactive. Besides, the result in test [10] was Active.

The record behind these values is ChEMBL document CHEMBL2331250, “Synthesis of an MIF-1 analogue containing enantiopure (S)-α-trifluoromethyl-proline and biological evaluation on nociception” (Eur J Med Chem, 2013).
